Consider 18 compounds from ChEMBL document CHEMBL3351238, “Part I. Synthesis, biological evaluation and docking studies of new 2-furylbenzimidazoles as antiangiogenic agents” (Eur J Med Chem, 2014).

Experiment [1] concerns MCF7. Nature of the experiment: Cytotoxicity against human MCF7 cells after 48 hrs by sulforhodamine B assay. The format is functional, cell-based. The conditions noted are these: MCF7, 48 h. An outline of the steps:
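MCF-7 cells seeded at 10^4 per well and allowed 24 h to attach, then exposed to 0.0, 5.0, 12.5, 25.0 and 50 μg/ml, six wells per dose, for 48 h at 37 °C in 5% CO2. Cells were fixed and stained with sulforhodamine B. Bound dye was recovered in Tris EDTA and read on an ELISA reader. IC50 taken from the survival-fraction versus concentration curve.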

For experiment [2], the system named is MCF7. The experiment in a line: Inhibition of VEGF production in human MCF7 cells at cytotoxic IC50 level after 24 hrs by ELISA. The format is functional. The procedure, abridged: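 MCF-7 from ATCC, grown in DMEM with 10% heat-inactivated FCS, penicillin and streptomycin at 37 °C in 5% CO2, 0.50 × 10^6 cells per 25 cm2 flask. Compound in DMSO (tamoxifen as reference) added for 24 h. Cells homogenized in saline. Human VEGF measured by double-antibody sandwich ELISA (biotin antibody, streptavidin-HRP, A450) against a standard curve, duplicate determinations. Inhibition relative to untreated cells.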
(ELISA stands for enzyme-linked immunosorbent assay.)

Experiment [3] addresses T1, Prostaglandin G/H synthase 1 (Ovis aries, UniProt P05979).
T1 sequence (P05979 whole entry): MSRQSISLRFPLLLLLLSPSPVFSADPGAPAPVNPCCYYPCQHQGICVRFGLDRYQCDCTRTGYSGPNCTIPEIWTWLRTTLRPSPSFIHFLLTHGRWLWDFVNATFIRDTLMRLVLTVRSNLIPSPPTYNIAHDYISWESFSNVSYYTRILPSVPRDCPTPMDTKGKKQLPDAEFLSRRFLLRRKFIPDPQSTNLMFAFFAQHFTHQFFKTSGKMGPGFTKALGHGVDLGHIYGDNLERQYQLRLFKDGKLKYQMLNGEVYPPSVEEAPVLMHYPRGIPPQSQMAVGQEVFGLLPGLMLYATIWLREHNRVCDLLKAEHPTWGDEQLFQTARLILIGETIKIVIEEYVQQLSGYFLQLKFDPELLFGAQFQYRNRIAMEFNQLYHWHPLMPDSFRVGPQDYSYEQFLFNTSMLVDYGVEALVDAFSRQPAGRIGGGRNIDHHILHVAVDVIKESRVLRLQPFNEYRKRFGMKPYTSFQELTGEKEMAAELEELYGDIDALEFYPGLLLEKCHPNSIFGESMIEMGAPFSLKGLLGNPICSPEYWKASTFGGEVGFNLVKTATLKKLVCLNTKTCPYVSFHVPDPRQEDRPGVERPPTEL
Nature of the experiment: Inhibition of ovine COX1 assessed as reduction in PGH2-dervied PGF2alpha production using arachidonic acid substrate by enzyme immunoassay. An outline of the steps: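 Arachidonic acid added and reaction stopped with HCl after 2 min. PGH2 reduced with SnCl2 and PGF2α quantified by competitive EIA at 410 nm. IC50 from concentration–inhibition curve, duplicates.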

Values after ≈ are worked out from the molar mass of the structure shown. Bounds are passed on as bounds.

Broadly, the IC50 is the concentration that inhibits the measured activity by half. `Cc1ccc(-c2nc3ccccc3[nH]2)o1`: the 50% inhibitory concentration (IC50) in the experiment on MCF7 [1] stood at 14 µg/mL (≈ 70.6 µM). In addition, the “inhibition (INH)” value in the experiment on MCF7 [2] is reported as 95%.
Compound `CCOC(=O)Cn1c(-c2ccco2)nc2ccccc21` displayed a 50% inhibitory concentration (IC50) in the experiment on MCF7 [1] of 15.2 µg/mL (≈ 56.2 µM). In addition, in the experiment with MCF7 [2], the “inhibition (INH)” value is 62%.
On the same counts, the results for `CCOC(=O)Cn1c(-c2ccc(C)o2)nc2ccccc21` are 17.8 µg/mL (≈ 62.6 µM) and 28%.
In the same order, the values of `c1ccc(Cn2c(-c3ccco3)nc3ccccc32)cc1` are 6.98 µg/mL (≈ 25.4 µM) and 98%.
Turning to `O=S(=O)(c1ccccc1)n1c(-c2ccco2)nc2ccccc21`, in the experiment on MCF7 [1], the IC50 came to 21.2 µg/mL (≈ 65.4 µM). Further, the “inhibition (INH)” value with MCF7 [2] was 14%.
On the same counts, the results for `Cc1ccc(-c2nc3ccccc3n2S(=O)(=O)c2ccccc2)o1` are 8.63 µg/mL (≈ 25.5 µM) and 98%.
In the same order, the values of `NNC(=O)Cn1c(-c2ccco2)nc2ccccc21` are 20.2 µg/mL (≈ 78.8 µM) and 24%.
In the case of `Cc1ccc(-c2nc3ccccc3n2CC(=O)NN)o1`, the half-inhibitory concentration (IC50) with MCF7 [1] was 22.4 µg/mL (≈ 82.9 µM); in experiment [3] it was above 50 µM. Also, the “inhibition (INH)” value in the experiment with MCF7 [2] was 86%.
On the same counts, the results for `NNC(=O)Cn1c(-c2ccc(CNc3ccncc3)o2)nc2ccccc21` are 22 µg/mL (≈ 60.7 µM), above 50 µM and 90%.
As for `NNC(=O)Cn1c(-c2ccc(CNCc3ccccc3)o2)nc2ccccc21`, the IC50 in the experiment on MCF7 [1] was found to be 19.3 µg/mL (≈ 51.4 µM). Moreover, the “inhibition (INH)” value with MCF7 [2] was determined as 19%.
The compound `S=c1[nH]nc(Cn2c(-c3ccco3)nc3ccccc32)o1` yielded an IC50 with MCF7 [1] of 16.9 µg/mL (≈ 56.6 µM). Moreover, in the experiment with MCF7 [2], the “inhibition (INH)” value was 41%.
As for `Cc1ccc(-c2nc3ccccc3n2Cc2n[nH]c(=S)o2)o1`, in the experiment with MCF7 [1], inhibition was half-maximal at 16.6 µg/mL (≈ 53.1 µM) (IC50). Moreover, in the experiment with MCF7 [2], the “inhibition (INH)” value was 39%.
On the same counts, the results for `CCOC(=O)C/C(C)=N/NC(=O)Cn1c(-c2ccco2)nc2ccccc21` are 17 µg/mL (≈ 46.1 µM) and 38%.
In the same order, the values of `CCOC(=O)C/C(C)=N/NC(=O)Cn1c(-c2ccc(C)o2)nc2ccccc21` are 19.6 µg/mL (≈ 51.3 µM) and 24%.
On to `Nn1c(Cn2c(-c3ccco3)nc3ccccc32)n[nH]c1=S`, for which the concentration for half-maximal inhibition (IC50) was 20.5 µg/mL (≈ 65.6 µM) with MCF7 [1] and above 50 µM in experiment [3]. Also, the “inhibition (INH)” value in the experiment with MCF7 [2] is given as 91%.
In the experiment with MCF7 [1], `CSc1nnc(-n2c(-c3ccco3)nc3ccccc32)o1` showed an IC50 of 19.3 µg/mL (≈ 64.7 µM). In addition, the “inhibition (INH)” value in the experiment with MCF7 [2] came out at 16%.
In the same order, the values of `c1coc(-c2nc3ccccc3[nH]2)c1` [FUBERIDAZOLE] are 21.5 µg/mL (≈ 117 µM) and 15%.
As to `CC/C(=C(\c1ccccc1)c1ccc(OCCN(C)C)cc1)c1ccccc1` [TAMOXIFEN], the IC50 in the experiment with MCF7 [1] turned out to be 8 µg/mL (≈ 21.5 µM). In addition, the “inhibition (INH)” value with MCF7 [2] is 98%.
